Assay results published in ChEMBL document CHEMBL5038619, “Interfering with the Tumor-Immune Interface: Making Way for Triazine-Based Small Molecules as Novel PD-L1 Inhibitors” (J Med Chem, 2021).
Calls of active or inactive are those of the source. No cut-off for these calls is given here.

Assays:
[1] = target: T1, Programmed cell death protein 1/Programmed cell death 1 ligand 1 (Homo sapiens, UniProt Q9NZQ7); assay: Inhibition of human recombinant PD-1/PDL-1 interaction measured by HTRF assay; assay type: protein-complex assay
T1 sequence (Q15116 whole entry): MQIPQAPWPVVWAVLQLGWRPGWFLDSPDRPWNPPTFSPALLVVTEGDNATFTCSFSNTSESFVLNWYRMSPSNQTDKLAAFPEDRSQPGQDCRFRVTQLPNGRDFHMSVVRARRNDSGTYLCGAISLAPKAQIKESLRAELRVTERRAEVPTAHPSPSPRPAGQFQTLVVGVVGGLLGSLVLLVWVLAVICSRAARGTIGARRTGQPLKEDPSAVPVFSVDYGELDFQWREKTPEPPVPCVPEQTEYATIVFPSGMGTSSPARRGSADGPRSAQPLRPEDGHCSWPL
T1 sequence (Q9NZQ7 whole entry): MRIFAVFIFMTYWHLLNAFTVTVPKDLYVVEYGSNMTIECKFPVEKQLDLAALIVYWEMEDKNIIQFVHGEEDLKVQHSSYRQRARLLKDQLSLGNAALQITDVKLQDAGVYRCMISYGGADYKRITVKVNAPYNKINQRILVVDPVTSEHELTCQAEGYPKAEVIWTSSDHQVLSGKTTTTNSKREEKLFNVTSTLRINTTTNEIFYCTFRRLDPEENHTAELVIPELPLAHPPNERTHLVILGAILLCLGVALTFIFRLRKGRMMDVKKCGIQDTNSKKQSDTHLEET

[2] = target: T1, Programmed cell death protein 1/Programmed cell death 1 ligand 1; assay: Inhibition of PD-1/PDL-1 (unknown origin) binding; assay type: protein-complex assay
PC-9 [3] = assay: Cytotoxicity against human PC-9 cells assessed as reduction in cell viability at 100 uM for 48 hrs by CCK-8 assay; assay type: toxicity, cell-based; details: pc-9, 48 h
How it was run: (§1)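 Cells were seeded at 1×10^4/well in triplicate and exposed to 0.1–100 μM compound with DMSO held at 0.02% in all wells. Untreated wells served as reference. After 24 or 48 h at 37 °C, 5% CO2, viability was read by CCK-8 at 450 nm (reference 600 nm). Results are percent survival versus untreated, mean ± SD of three independent experiments in triplicate.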

[4] = Cytotoxicity against human PBMC cells assessed as reduction in cell viability at 10 uM for 24 hrs by CCK-8 assay; assay type: toxicity, cell-based; how it was run: as §1
HaCaT [5] = assay: Cytotoxicity against human HaCaT cells assessed as reduction in cell viability at 10 uM for 24 hrs by CCK-8 assay; assay type: toxicity, cell-based; how it was run: as §1
PC-9 [6] = assay: Cytotoxicity against human PC-9 cells assessed as reduction in cell viability at 10 uM for 24 hrs by CCK-8 assay; assay type: toxicity, cell-based; details: pc-9, 24 h; how it was run: as §1
HCC827 [7] = assay: Cytotoxicity against human HCC827 cells assessed as reduction in cell viability at 10 uM for 24 hrs by CCK-8 assay; assay type: toxicity, cell-based; details: hcc827, 24 h; how it was run: as §1
[8] = Cytotoxicity against human PBMC cells assessed as reduction in cell viability at 10 uM for 48 hrs by CCK-8 assay; assay type: toxicity, cell-based; how it was run: as §1
HaCaT [9] = assay: Cytotoxicity against human HaCaT cells assessed as reduction in cell viability at 10 uM for 48 hrs by CCK-8 assay; assay type: toxicity, cell-based; how it was run: as §1
PC-9 [10] = assay: Cytotoxicity against human PC-9 cells assessed as reduction in cell viability at 10 uM for 48 hrs by CCK-8 assay; assay type: toxicity, cell-based; details: pc-9, 48 h; how it was run: as §1
HCC827 [11] = assay: Cytotoxicity against human HCC827 cells assessed as reduction in cell viability at 10 uM for 48 hrs by CCK-8 assay; assay type: toxicity, cell-based; details: hcc827, 48 h; how it was run: as §1
[12] = Cytotoxicity against human PBMC cells assessed as reduction in cell viability at 100 uM for 24 hrs by CCK-8 assay; assay type: toxicity, cell-based; how it was run: as §1
HaCaT [13] = assay: Cytotoxicity against human HaCaT cells assessed as reduction in cell viability at 100 uM for 24 hrs by CCK-8 assay; assay type: toxicity, cell-based; how it was run: as §1
PC-9 [14] = assay: Cytotoxicity against human PC-9 cells assessed as reduction in cell viability at 100 uM for 24 hrs by CCK-8 assay; assay type: toxicity, cell-based; details: pc-9, 24 h; how it was run: as §1
HCC827 [15] = assay: Cytotoxicity against human HCC827 cells assessed as reduction in cell viability at 100 uM for 24 hrs by CCK-8 assay; assay type: toxicity, cell-based; details: hcc827, 24 h; how it was run: as §1
[16] = Cytotoxicity against human PBMC cells assessed as reduction in cell viability at 100 uM for 48 hrs by CCK-8 assay; assay type: toxicity, cell-based; how it was run: as §1
HaCaT [17] = assay: Cytotoxicity against human HaCaT cells assessed as reduction in cell viability at 100 uM for 48 hrs by CCK-8 assay; assay type: toxicity, cell-based; how it was run: as §1
HCC827 [18] = assay: Cytotoxicity against human HCC827 cells assessed as reduction in cell viability at 100 uM for 48 hrs by CCK-8 assay; assay type: functional, cell-based; how it was run: as §1
PC-9 [19] = assay: Immunomodulatory activity in human PC9 cells expressing PD-L1 assessed as morphological changes at 1 uM measured after 48 hrs by phase-contrast microscopy; assay type: functional, cell-based
HCC827 [20] = assay: Immunomodulatory activity in human HCC827 cells expressing PD-L1 co-cultured stimulated PMBC cells assessed as IFN-gamma release level at 1 uM measured after 48 hr by ELISA; assay type: functional, cell-based
How it was run: (§2)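 Co-culture: PC9 or HCC827 cells (2×10^5/well) plus 2×10^6 PBMCs, 1 μM compound, then anti-CD3/anti-CD28 TransAct (1 μg/mL each) 1 h later. After 48 h, IFN-γ in the medium was measured by sandwich ELISA (450 nm). Values are mean ± SD of three independent experiments in triplicate; two-sided t-test.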

PC-9 [21] = assay: Immunomodulatory activity in human PC9 cells expressing PD-L1 co-cultured stimulated PMBC cells assessed as morphological changes at 1 uM measured after 48 hrs by phase-contrast microscopy; assay type: functional, cell-based
How it was run: (§3)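 PC9 or HCC827 cells (2×10^5/well, 24 h) were co-cultured with 2×10^6 PBMCs. Compound was added at 1 μM, and 1 h later PBMCs were stimulated with anti-CD3/anti-CD28 TransAct (1 μg/mL each). Controls were unstimulated PBMCs and untreated cancer cells. After 48 h, phase-contrast microscopy was used to look for junction disruption, nuclear swelling, vacuolization, cytosol shrinkage and membrane rupture.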

HCC827 [22] = assay: Immunomodulatory activity in human HCC827 cells expressing PD-L1 assessed as morphological changes at 1 uM measured after 48 hrs by phase-contrast microscopy; assay type: functional, cell-based
HCC827 [23] = assay: Immunomodulatory activity in human HCC827 cells expressing PD-L1 co-cultured stimulated PMBC cells assessed as morphological changes at 1 uM measured after 48 hrs by phase-contrast microscopy; assay type: functional, cell-based; how it was run: as §3
PC-9 [24] = assay: Immunomodulatory activity in human PC9 cells expressing PD-L1 co-cultured stimulated PMBC cells assessed as IFN-gamma release level at 1 uM measured after 48 hr by ELISA; assay type: functional, cell-based; how it was run: as §2
HCC827 [25] = assay: Immunomodulatory activity in human HCC827 cells expressing PD-L1 co-cultured stimulated PMBC cells assessed as reduction in cell viability at 1 uM for 48 hr by CCK8 assay; assay type: functional, cell-based
How it was run: (§4)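 PC9 or HCC827 cells were co-cultured 48 h with PBMCs, treated with 1 μM compound and stimulated 1 h later with anti-CD3/anti-CD28 (1 μg/mL each). PBMCs were then removed by PBS washes and viability of the remaining cancer cells was read by CCK-8. Results are percent survival versus untreated, mean ± SD of three independent experiments in triplicate.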

PC-9 [26] = assay: Immunomodulatory activity in human PC9 cells expressing PD-L1 co-cultured stimulated PMBC cells assessed as reduction in cell viability at 1 uM for 48 hr by CCK8 assay; assay type: functional, cell-based; how it was run: as §4
PC-9 [27] = assay: Immunomodulatory activity in human PC9 cells expressing PD-L1 co-cultured stimulated PMBC cells assessed as induction of apoptosis at 1 uM for 48 hr by Annexin V-FITC and propidium iodide based flow cytometry; assay type: functional, cell-based
How it was run: (§5)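 In the same PBMC/cancer-cell co-culture (1 μM compound for 1 h before TransAct anti-CD3/CD28 stimulation, 1 μg/mL each), cells were harvested after 48 h. They were stained with annexin V-FITC/PI and analysed by flow cytometry. Results are mean fraction of annexin V+ cells ± SD, three independent experiments.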

HCC827 [28] = assay: Immunomodulatory activity in human HCC827 cells expressing PD-L1 co-cultured stimulated PMBC cells assessed as induction of apoptosis at 1 uM for 48 hr by Annexin V-FITC and propidium iodide based flow cytometry; assay type: functional, cell-based; how it was run: as §5
[29] = target: Programmed cell death 1 ligand 1 (Homo sapiens) (UniProt Q9NZQ7); details: dose 32.0 µM
Sequence of Programmed cell death 1 ligand 1 (Homo sapiens) (Q9NZQ7 whole entry): as above

[30] = target: Programmed cell death 1 ligand 1 (Homo sapiens) (UniProt Q9NZQ7); assay: Binding affinity to human PD-L1 expressing on exosomes assessed as decrease in […] intensity at 0.5 mM by STD-NMR spectroscopy
[31] = target: Programmed cell death 1 ligand 1 (Homo sapiens) (UniProt Q9NZQ7); assay: Binding affinity to human PD-L1 expressing on exosomes assessed as decrease in […] intensity at 0.5 mM by WL-NMR spectroscopy

COC(=O)[C@H](Cc1c[nH]cn1)Nc1nc(OCc2cccc(C#N)c2)nc(OCc2cccc(-c3ccccc3)c2C)n1
IC50 [1]: > 5000 nM

CC(=O)NCCNc1nc(OCc2cccc(C#N)c2)nc(OCc2cccc(-c3ccccc3)c2C)n1
IC50 [1]: > 5000 nM

COc1cc(C(=O)N2CCC3C(c4ccccc4)=CC=CC32)ccc1CNCCO (configuration not stated)
IC50 [2]: 132 nM

Cc1c(COc2nc(N[C@@H](Cc3c[nH]cn3)C(=O)O)nc(OCc3cccc(C#N)c3)n2)cccc1-c1ccccc1
IC50 [1]: > 5000 nM

COc1nc(OCc2cccc(-c3ccccc3)c2C)ccc1CNCCNC(C)=O
Activity (PC-9 [3]): Toxic | Activity [4]: Non-Toxic | Activity (HaCaT [5]): Non-Toxic | Activity (PC-9 [6]): Non-Toxic | Activity (HCC827 [7]): Non-Toxic | Activity [8]: Non-Toxic | Activity (HaCaT [9]): Non-Toxic | Activity (PC-9 [10]): Non-Toxic | Activity (HCC827 [11]): Non-Toxic | Activity [12]: Toxic | Activity (HaCaT [13]): Toxic | Activity (PC-9 [14]): Toxic | Activity (HCC827 [15]): Toxic | Activity [16]: Toxic | Activity (HaCaT [17]): Toxic | Activity (HCC827 [18]): Toxic | Activity (PC-9 [19]): inactive | Activity (HCC827 [20]): Active | Activity (PC-9 [21]): Active | Activity (HCC827 [22]): inactive | Activity (HCC827 [23]): Active | Activity (PC-9 [24]): Active | Activity (HCC827 [25]): Active | Activity (PC-9 [26]): Active | Activity (PC-9 [27]): Active | Activity (HCC827 [28]): Active | Tm [29]: 53 °C

O=C(O)[C@@H]1CCCCN1Cc1ccc(OCc2cccc(-c3ccccc3)c2Br)c(Br)c1
IC50 [2]: 15 nM

COC(=O)[C@H](Cc1c[nH]cn1)Nc1ncnc(OCc2cccc(-c3ccccc3)c2C)n1
Activity [30]: Active | Activity [31]: Active

CC(=O)NCCNc1ncnc(OCc2cccc(-c3ccccc3)c2C)n1
Activity (PC-9 [3]): Toxic | IC50 [1]: 115 nM | Activity [4]: Non-Toxic | Activity (HaCaT [5]): Non-Toxic | Activity (PC-9 [6]): Non-Toxic | Activity (HCC827 [7]): Non-Toxic | Activity [8]: Non-Toxic | Activity (HaCaT [9]): Non-Toxic | Activity (PC-9 [10]): Non-Toxic | Activity (HCC827 [11]): Non-Toxic | Activity (HaCaT [13]): Toxic | Activity (PC-9 [14]): Toxic | Activity (HCC827 [15]): Toxic | Activity [16]: Toxic | Activity (HaCaT [17]): Toxic | Activity (HCC827 [18]): Toxic | Activity (PC-9 [19]): inactive | Activity (HCC827 [20]): Active | Activity (PC-9 [21]): Active | Activity (HCC827 [22]): inactive | Activity (HCC827 [23]): Active | Activity (PC-9 [24]): Active | Activity (HCC827 [25]): Active | Activity (PC-9 [26]): Active | Activity (PC-9 [27]): Active | Activity (HCC827 [28]): Active | Tm [29]: 49 °C

CC(C)(C)OC(=O)NCCNc1nc(OCc2ccccc2)nc(N2CCC[C@H]2C(=O)NCc2ccccc2)n1
IC50 [1]: > 5000 nM

CC(=O)NCCNc1nc(O)nc(OCc2cccc(-c3ccccc3)c2C)n1
IC50 [1]: > 5000 nM

Cc1c(COc2ncnc(NCCNS(C)(=O)=O)n2)cccc1-c1ccccc1
IC50 [1]: 241 nM

Cc1c(COc2ccc(CN3CCCC[C@H]3C(=O)NCCN)c(OCc3cccc(C#N)c3)c2)cccc1-c1ccccc1
IC50 [2]: 9.1 nM

COc1nc(NCCNC(C)=O)nc(OCc2cccc(-c3ccccc3)c2C)n1
IC50 [1]: 1530 nM

CC(=O)NCCCNc1ncnc(OCc2cccc(-c3ccccc3)c2C)n1
IC50 [1]: 2150 nM

Cc1c(COc2ccc(CN[C@H](CO)C(=O)O)c(OCc3cncc(C#N)c3)n2)cccc1-c1ccccc1
IC50 [2]: 12 nM

CC(=O)NCCNc1nc(C)nc(OCc2cccc(-c3ccccc3)c2C)n1
IC50 [1]: > 5000 nM

Cc1c(COc2ccc(CNCCO)n3cnnc23)cccc1-c1ccc2c(c1)OCCO2
IC50 [2]: 92.3 nM

Cc1c(COc2ncnc(NCCS(N)(=O)=O)n2)cccc1-c1ccccc1
IC50 [1]: 551 nM

Cc1c(COc2ncnc(N[C@@H](Cc3c[nH]cn3)C(=O)O)n2)cccc1-c1ccccc1
IC50 [1]: > 5000 nM
